Measurements reported in ChEMBL document CHEMBL1764962, “Selective biocatalytic aminolysis of (±)-epichlorohydrin: synthesis and ICAM-1 inhibitory activity of (S)-(+)-3-arylamino-1-chloropropan-2-ols” (Bioorg Med Chem, 2011).
Converted amounts (≈) assume the structure as drawn.

Assays:
HUVEC [1] = experiment: Antiinflammatory activity in human HUVEC assessed as inhibition of TNF-alpha-induced ICAM-1 expression by modified ELISA; type: functional, cell-based
Procedure, shortened: (§1)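 Primary human umbilical cord endothelial cells were isolated by mild trypsinization and grown in M199 with 15% heat-inactivated FCS, L-glutamine, antibiotics, endothelial cell growth factor and heparin, then used at passages 3–4. Cells were preincubated with compound, then given TNF-α (10 ng/ml) for 16 h and fixed with glutaraldehyde. Surface ICAM-1 was measured by cell-ELISA using anti-ICAM-1 mAb overnight at 4 °C, HRP anti-mouse secondary and OPD substrate (pH 4.5), reading A490.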

[2] = Toxicity in human HUVEC assessed as maximum tolerable dose by trypan blue exclusion assay; type: cell-based; settings: HUVEC cells, read-out: MTD
Procedure, shortened: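 Primary human umbilical vein endothelial cells were isolated by mild trypsinization. They were grown in M199 with 15% heat-inactivated FCS, 2 mM L-glutamine, penicillin/streptomycin, amphotericin B, endothelial cell growth factor and heparin. Cells were subcultured at confluence with trypsin–EDTA and used at passages three to four. Viability was scored by trypan blue exclusion.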

HUVEC [3] = experiment: Antiinflammatory activity in human HUVEC assessed as inhibition of TNF-alpha-induced ICAM-1 expression at maximum tolerable dose of 40 ug/ml by modified ELISA; type: functional; procedure, shortened: as §1
HUVEC [4] = experiment: Antiinflammatory activity in human HUVEC assessed as inhibition of TNF-alpha-induced ICAM-1 expression at maximum tolerable dose of 30 ug/ml by modified ELISA; type: functional; procedure, shortened: as §1
[5] = Homo sapiens, HUVEC, read-out: IC50

O[C@H](CCl)CNc1ccc(Br)cc1
IC50 (HUVEC [1]; [5]): 31.6 µg/mL (≈ 119 µM) | MNTC [2]: 40 µg/mL | inhibition at 40 µg/mL (HUVEC [3]): 76%

O[C@H](CCl)CNc1ccc(Cl)cc1
IC50 (HUVEC [1]; [5]): 28.8 µg/mL (≈ 131 µM) | MNTC [2]: 30 µg/mL | inhibition at 30 µg/mL (HUVEC [4]): 60%

COc1ccc(OC)c(NC[C@H](O)CCl)c1
IC50 (HUVEC [1]; huvec): Not Active | MNTC [2]: 30 µg/mL | inhibition at 30 µg/mL (HUVEC [4]): 40%

O[C@H](CCl)CNc1ccccc1Cl
IC50 (HUVEC [1]; [5]): 33.1 µg/mL (≈ 150 µM) | MNTC [2]: 40 µg/mL | inhibition at 40 µg/mL (HUVEC [3]): 86%

O[C@H](CCl)CNc1cccc(Cl)c1
IC50 (HUVEC [1]; huvec): Not Active | MNTC [2]: 30 µg/mL | inhibition at 30 µg/mL (HUVEC [4]): 24%

O[C@H](CCl)CNc1ccccc1
IC50 (HUVEC [1]; [5]): 39.8 µg/mL (≈ 214 µM) | MNTC [2]: 30 µg/mL | inhibition at 30 µg/mL (HUVEC [4]): 38%

Cc1ccc(NC[C@H](O)CCl)cc1
IC50 (HUVEC [1]; [5]): 28.8 µg/mL (≈ 144 µM) | MNTC [2]: 40 µg/mL | inhibition at 40 µg/mL (HUVEC [3]): 81%
